Experimental findings from ChEMBL document CHEMBL4840303, “Design, synthesis, biological evaluation and pharmacophore model analysis of novel tetrahydropyrrolo[3,4-c]pyrazol derivatives as potential TRKs inhibitors” (Eur J Med Chem, 2021) are described below.

The test system of assay [1] is KM12. Nature of the assay: Induction of apoptosis in human KM12 cells assessed as late apoptotic cells at 500 nM measured after 48 hrs by AnnexinV-FITC/PI staining based flowcytometry assay relative to control. The class given is functional. The method, boiled down:
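They were detached with trypsin, washed twice in PBS, and 10^5 cells were suspended in Annexin V binding buffer. Cells were stained with FITC-Annexin V and PI for 10 min at room temperature in the dark, diluted with PBS and analysed by flow cytometry.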

Assay [2] deals with KM12. Nature of the assay: Induction of apoptosis in human KM12 cells assessed as viable cells at 1000 nM measured after 48 hrs by AnnexinV-FITC/PI staining based flowcytometry assay relative to control. Conditions: read-out: Activity. Type of assay: functional. A digest of the protocol: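 10^5 cells in Annexin V binding buffer stained with FITC-Annexin V and PI for 10 min at room temperature in the dark, diluted with PBS and analysed by flow cytometry (FITC 494/518 nm, PI 535/617 nm).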

For assay [3], the system named is KM12. Briefly: Cell cycle arrest in human KM12 cells assessed as accumulation of cells at greater G1 phase at 62.5 nM measured after 48 hrs by AnnexinV-FITC/PI staining based flowcytometry method relative to control. Type of assay: functional.
The target of assay [4] is Mitogen-activated protein kinase 3 (Homo sapiens) (UniProt P27361). Briefly: Inhibition of recombinant GST-tagged full length human ERK1 expressed in Escherichia coli expression system at 1 uM measured by select screen assay relative to control. A digest of the protocol: (§1)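 Single-concentration profiling at 1.0 µM in a 28-kinase SelectScreen panel; percent inhibition reported.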
Chain of Mitogen-activated protein kinase 3 (Homo sapiens) (P27361 whole entry): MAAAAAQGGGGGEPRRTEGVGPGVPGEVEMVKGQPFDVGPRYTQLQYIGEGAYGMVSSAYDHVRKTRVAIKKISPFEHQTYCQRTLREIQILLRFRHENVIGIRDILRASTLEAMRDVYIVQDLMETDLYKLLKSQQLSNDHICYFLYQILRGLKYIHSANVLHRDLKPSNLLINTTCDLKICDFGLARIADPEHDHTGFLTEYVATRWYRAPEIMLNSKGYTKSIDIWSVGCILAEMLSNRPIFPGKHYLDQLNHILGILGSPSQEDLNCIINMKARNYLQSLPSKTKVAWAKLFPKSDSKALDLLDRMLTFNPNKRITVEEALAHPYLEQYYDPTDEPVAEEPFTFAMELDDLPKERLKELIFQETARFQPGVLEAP

Assay [5] has as its target BDNF/NT-3 growth factors receptor (Homo sapiens, UniProt Q16620). Nature of the assay: Inhibition of recombinant His-tagged human TRKB expressed in baculovirus expression system at 1 uM measured by select screen assay relative to control. A digest of the protocol:
as §1

Chain of BDNF/NT-3 growth factors receptor (Q16620 32-822 limits assumed): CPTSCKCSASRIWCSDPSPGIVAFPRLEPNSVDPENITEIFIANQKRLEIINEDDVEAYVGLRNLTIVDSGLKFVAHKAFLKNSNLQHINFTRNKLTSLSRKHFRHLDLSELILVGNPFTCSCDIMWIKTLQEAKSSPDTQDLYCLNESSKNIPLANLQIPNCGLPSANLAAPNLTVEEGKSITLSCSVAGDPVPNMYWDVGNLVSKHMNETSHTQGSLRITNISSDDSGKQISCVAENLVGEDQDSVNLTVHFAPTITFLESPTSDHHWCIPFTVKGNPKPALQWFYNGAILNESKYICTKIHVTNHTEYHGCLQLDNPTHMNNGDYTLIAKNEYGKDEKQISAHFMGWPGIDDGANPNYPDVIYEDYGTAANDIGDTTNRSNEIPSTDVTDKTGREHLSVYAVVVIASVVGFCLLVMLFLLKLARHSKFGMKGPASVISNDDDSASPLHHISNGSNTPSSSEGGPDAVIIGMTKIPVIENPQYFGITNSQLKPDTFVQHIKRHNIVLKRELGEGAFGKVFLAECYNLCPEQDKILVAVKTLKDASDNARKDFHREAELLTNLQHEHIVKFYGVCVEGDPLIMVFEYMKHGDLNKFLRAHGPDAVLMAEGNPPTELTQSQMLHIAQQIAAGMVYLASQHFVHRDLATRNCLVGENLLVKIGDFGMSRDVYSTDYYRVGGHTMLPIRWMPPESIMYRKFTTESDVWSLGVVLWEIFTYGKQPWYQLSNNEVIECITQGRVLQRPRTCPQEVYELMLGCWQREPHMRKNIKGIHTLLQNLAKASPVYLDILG

For `CN1CCN(c2ccc(C(=O)Nc3n[nH]c4c3CN(Cc3cc(F)cc(F)c3)C4(C)C)cc2)CC1`, the Activity is recorded as 39.1% in the assay on KM12 [1] and 4.25% with KM12 [3]. The viability at 1 µM in the assay with KM12 [2] was 23.7%. The inhibition in assay [4] stood at 0%; in assay [5], 100%.

One may read the inhibition as the change of the read-out against control, counted positive when it falls.
